According to ChEMBL document CHEMBL1156780, “6-(Het)aryl-7-deazapurine ribonucleosides as novel potent cytostatic agents” (J Med Chem, 2010):

Experiments:
HCT-116 = test: Cytostatic activity against human HCT116 cells after 5 days by SRB assay; type: functional; settings: HCT-116, 120 h
How it was run: (§1)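 Cells seeded in RPMI (colon, breast, lung lines), MEM (Du145) or F12K (PC3) with 10% FBS, 37 °C overnight. Day-zero plates fixed with cold 10% TCA. Compounds added as 5-fold serial dilutions for 5 days. Fixed, stained with 0.057% SRB in 1% acetic acid, dye solubilized in 10 mM Tris pH 10.5, A500 read. Growth % corrected for day-0 OD; GIC₅₀ from sigmoidal fit.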

HL-60 = test: Cytotoxicity against human HL60 cells after 3 days by XTT assay; type: functional, cell-based; settings: HL-60, 72 h
How it was run: (§2)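 Cell viability of CCRF-CEM, HL60 and HeLa cells measured by XTT assay after 72 h incubation with compounds. IC₅₀ taken as mean of 2–4 independent experiments.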

A549 = test: Cytostatic activity against human A549 cells after 5 days by SRB assay; type: functional; settings: A549, 120 h; how it was run: as §1
DU-145 = test: Cytostatic activity against human DU145 cells after 5 days by SRB assay; type: functional; settings: DU-145, 120 h; how it was run: as §1
[1] = Cytostatic activity against human Hs578 cells after 5 days by SRB assay; type: functional; settings: Hs578, 120 h; how it was run: as §1
CCRF-CEM = test: Cytotoxicity against human CCRF-CEM cells after 3 days by XTT assay; type: functional, cell-based; settings: 72 h; how it was run: as §2
[2] = Cytotoxicity against human HeLaS3 cells after 3 days by XTT assay; type: functional, cell-based; settings: HeLa S3, 72 h
PC-3 = test: Cytotoxicity against human PC3 cells after 5 days by SRB assay; type: functional; settings: PC-3, 120 h; how it was run: as §1
HCT-15 = test: Cytotoxicity against human HCT15 cells after 5 days by SRB assay; type: functional; settings: HCT-15, 120 h; how it was run: as §1
BT-549 = test: Cytotoxicity against human BT549 cells after 5 days by SRB assay; type: functional; settings: BT-549, 120 h; how it was run: as §1
NCI-H23 = test: Cytotoxicity against human NCI-H23 cells after 5 days by SRB assay; type: functional; settings: NCI-H23, 120 h; how it was run: as §1

Row | Structure (SMILES) | GI50 (HCT-116) | IC50 (HL-60) | GI50 (A549) | GI50 (DU-145) | GI50 [1] | IC50 (CCRF-CEM) | IC50 [2] | GI50 (PC-3) | GI50 (HCT-15) | GI50 (BT-549) | GI50 (NCI-H23)
1 | OC[C@H]1O[C@@H](n2ccc3c(-c4ccsc4)ncnc32)[C@H](O)[C@@H]1O | 220 nM | > 40000 nM | 630 nM | 32 nM | 710 nM | 4000 nM |  |  |  |  | 
2 | OC[C@H]1O[C@@H](n2cc(Cl)c3c(-c4ccccc4)ncnc32)[C@H](O)[C@@H]1O | 1400 nM | 1200 nM | 2500 nM | 140 nM | > 10000 nM | 910 nM | 420 nM |  |  |  | 
3 | OC[C@H]1O[C@@H](n2ccc3c(-c4cccnc4)ncnc32)[C@H](O)[C@@H]1O | > 10000 nM | > 10000 nM | > 10000 nM | > 10000 nM | > 10000 nM | > 10000 nM | > 10000 nM |  |  |  | 
4 | OC[C@H]1O[C@@H](n2ccc3c(Cc4ccccc4)ncnc32)[C@H](O)[C@@H]1O | > 10000 nM | > 10000 nM | > 10000 nM | > 10000 nM | > 10000 nM | 3800 nM | > 7500 nM |  |  |  | 
5 | OC[C@H]1O[C@@H](n2ccc3c(-c4ccc[nH]4)ncnc32)[C@H](O)[C@@H]1O | > 10000 nM |  | > 10000 nM | 630 nM | 1300 nM | 10000 nM |  |  |  |  | 
6 | OC[C@H]1O[C@@H](n2cc(F)c3c(-c4ccco4)ncnc32)[C@H](O)[C@@H]1O | 39 nM | 1200 nM | 110 nM | 5 nM | 180 nM | 1400 nM | 8000 nM | 75 nM | 57 nM | 110 nM | 4300 nM
7 | OC[C@H]1O[C@@H](n2cc(Cl)c3c(-c4cccs4)ncnc32)[C@H](O)[C@@H]1O | 270 nM | 5500 nM | 380 nM | 13 nM | 1600 nM | 2700 nM | 28200 nM |  |  |  | 
8 | OC[C@H]1O[C@@H](n2cc(Cl)c3c(-c4ccoc4)ncnc32)[C@H](O)[C@@H]1O | 2000 nM | 2500 nM | 1100 nM | 54 nM | 1600 nM | 1100 nM | 2700 nM |  |  |  | 
9 | OC[C@H]1O[C@@H](n2ccc3c(-c4ccccc4)ncnc32)[C@H](O)[C@@H]1O | > 10000 nM |  | > 10000 nM | 1100 nM | > 10000 nM | 4000 nM | > 40000 nM |  |  |  | 
10 | OC[C@H]1O[C@@H](n2cc(Cl)c3c(-c4ccsc4)ncnc32)[C@H](O)[C@@H]1O | 100 nM | 1600 nM | 380 nM | 18 nM | 110 nM | 1000 nM | 340 nM |  |  |  | 
11 | COc1ccc(-c2ncnc3c2ccn3[C@@H]2O[C@H](CO)[C@@H](O)[C@H]2O)cc1 | > 10000 nM | > 10000 nM | > 10000 nM | 1300 nM | > 10000 nM | 10900 nM | > 10000 nM |  |  |  | 
12 | OC[C@H]1O[C@@H](n2ccc3c(-c4ccc[se]4)ncnc32)[C@H](O)[C@@H]1O | 340 nM | 2800 nM | 230 nM | 28 nM | 290 nM | 1500 nM | 7400 nM |  |  |  | 
13 | OC[C@H]1O[C@@H](n2cc(F)c3c(-c4c[nH]cn4)ncnc32)[C@H](O)[C@@H]1O | > 10000 nM |  | > 10000 nM | 890 nM | 2100 nM | 1800 nM | 12200 nM |  |  |  | 
14 | Nc1nc(Cl)nc2c1ncn2[C@@H]1O[C@H](CO)[C@@H](O)[C@@H]1F [CLOFARABINE] |  |  |  |  |  |  |  | 63 nM | 180 nM | 65 nM | 40 nM
15 | OC[C@H]1O[C@@H](n2cc(F)c3c(-c4ccsc4)ncnc32)[C@H](O)[C@@H]1O | 140 nM | 4900 nM | 380 nM | 66 nM | 810 nM | 560 nM | 210 nM |  |  |  | 
16 | CCc1ncnc2c1ccn2[C@@H]1O[C@H](CO)[C@@H](O)[C@H]1O | 2600 nM | 5600 nM | 4400 nM | 1200 nM | 4700 nM | 1250 nM | 3600 nM |  |  |  | 
17 | OC[C@H]1O[C@@H](n2cc(F)c3c(-c4ccccc4)ncnc32)[C@H](O)[C@@H]1O | > 10000 nM | > 40000 nM | > 10000 nM | 580 nM | > 10000 nM | 3100 nM | 2600 nM |  |  |  | 
18 | OC[C@H]1O[C@@H](n2ccc3c(-c4ccccn4)ncnc32)[C@H](O)[C@@H]1O | > 10000 nM | > 40000 nM | 4900 nM | 390 nM | > 10000 nM | 1500 nM |  |  |  |  | 
19 | OC[C@H]1O[C@@H](n2cc(F)c3c(-c4ccc[nH]4)ncnc32)[C@H](O)[C@@H]1O | 450 nM | 3300 nM | 190 nM | 9 nM | 310 nM | 410 nM | 230 nM |  |  |  | 
20 | OC[C@H]1O[C@@H](n2ccc3c(-c4cc[nH]c4)ncnc32)[C@H](O)[C@@H]1O | 500 nM | 1200 nM | 360 nM | 30 nM | 440 nM | 280 nM | 260 nM |  |  |  | 
21 | OC[C@H]1O[C@@H](n2ccc3c(-c4ccn[nH]4)ncnc32)[C@H](O)[C@@H]1O | 7300 nM | 10100 nM | 3300 nM | 410 nM | 3900 nM | 910 nM | 1100 nM |  |  |  | 
22 | OC[C@H]1O[C@@H](n2cc(F)c3c(-c4nccs4)ncnc32)[C@H](O)[C@@H]1O | 1300 nM | 1000 nM | 900 nM | 24 nM | 570 nM | 550 nM | 3100 nM |  |  |  | 
23 | OC[C@H]1O[C@@H](n2ccc3c(-c4cn[nH]c4)ncnc32)[C@H](O)[C@@H]1O | 5700 nM |  | 6200 nM | 75 nM | 3100 nM | 1000 nM | 4100 nM |  |  |  | 
24 | OC[C@H]1O[C@@H](n2ccc3c(-c4ccc(F)cc4)ncnc32)[C@H](O)[C@@H]1O | > 10000 nM | 52700 nM | > 10000 nM | 730 nM | 2500 nM | 23200 nM | 2900 nM |  |  |  | 
25 | OCc1ncnc2c1ccn2[C@@H]1O[C@H](CO)[C@@H](O)[C@H]1O | 450 nM | 2200 nM | 250 nM | 30 nM | 53 nM | 450 nM | 350 nM |  |  |  | 
26 | OC[C@H]1O[C@@H](n2ccc3c(-c4c[nH]cn4)ncnc32)[C@H](O)[C@@H]1O | 3700 nM |  | 2600 nM | 94 nM | 1900 nM | 710 nM | 3300 nM |  |  |  | 
27 | OC[C@H]1O[C@@H](n2ccc3c(-c4nccs4)ncnc32)[C@H](O)[C@@H]1O | 480 nM | 1200 nM | 410 nM | 19 nM | 290 nM | 390 nM | 130 nM |  |  |  | 
28 | OC[C@H]1O[C@@H](n2cc(F)c3c(-c4ccoc4)ncnc32)[C@H](O)[C@@H]1O | 18 nM | 2000 nM | 60 nM | 5 nM | 180 nM | 1000 nM | 170 nM |  |  |  | 
29 | OC[C@H]1O[C@@H](n2cc(F)c3c(-c4cc[nH]c4)ncnc32)[C@H](O)[C@@H]1O | 250 nM | 1900 nM | 130 nM | 10 nM | 360 nM | 930 nM | 8900 nM |  |  |  | 
